Converted amounts (≈) assume the structure as drawn.
Assays:
Format in all cases: functional
[1] = test system: Mycobacteroides abscessus; assay: Antimicrobial activity against Mycobacterium abscessus NTU445 isolate after 3 to 5 days by broth microdilution method
How it was run: (§1)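 Clinical isolates subcultured on Trypticase soy agar with 5% sheep blood, 30°C, 72 h. Colonies suspended in cation-supplemented Mueller-Hinton broth to a final inoculum of 5 × 10^5 CFU/ml. Twofold serial dilutions made in the same broth, final well concentrations 0.25 to 128 μg/ml. Trays incubated at 30°C; MIC read after 3 to 5 days.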

[2] = test system: Mycolicibacterium fortuitum; assay: Antimicrobial activity against Mycobacterium fortuitum V146 isolate after 3 to 5 days by broth microdilution method; how it was run: as §1
[3] = test system: Mycobacteroides abscessus; assay: Antimicrobial activity against Mycobacterium abscessus R54 isolate after 3 to 5 days by broth microdilution method; how it was run: as §1
[4] = test system: Mycobacteroides abscessus; assay: Antimicrobial activity against Mycobacterium abscessus R50 isolate after 3 to 5 days by broth microdilution method; how it was run: as §1
[5] = test system: Mycobacteroides abscessus; assay: Antimicrobial activity against Mycobacterium abscessus R31 isolate after 3 to 5 days by broth microdilution method; how it was run: as §1
[6] = test system: Mycobacteroides abscessus; assay: Antimicrobial activity against Mycobacterium abscessus R65 isolate after 3 to 5 days by broth microdilution method; how it was run: as §1
[7] = test system: Mycobacteroides abscessus; assay: Antimicrobial activity against Mycobacterium abscessus R39 isolate after 3 to 5 days by broth microdilution method; how it was run: as §1
[8] = test system: Mycolicibacterium fortuitum; assay: Antimicrobial activity against Mycobacterium fortuitum after 3 to 5 days by broth microdilution method; how it was run: as §1
[9] = test system: Mycobacteroides abscessus; assay: Antimicrobial activity against Mycobacterium abscessus after 3 to 5 days by broth microdilution method; how it was run: as §1
[10] = test system: Mycobacteroides abscessus; assay: Antimicrobial activity against Mycobacterium abscessus V120 isolate after 3 to 5 days by broth microdilution method; how it was run: as §1
[11] = test system: Mycobacteroides abscessus; assay: Antimicrobial activity against Mycobacterium abscessus NTU446 isolate after 3 to 5 days by broth microdilution method; how it was run: as §1
[12] = test system: Mycobacteroides abscessus; assay: Antimicrobial activity against Mycobacterium abscessus CH10 isolate after 3 to 5 days by broth microdilution method; how it was run: as §1
[13] = test system: Mycobacteroides abscessus; assay: Antimicrobial activity against Mycobacterium abscessus R51 isolate after 3 to 5 days by broth microdilution method; how it was run: as §1
[14] = test system: Mycolicibacterium fortuitum; assay: Antimicrobial activity against Mycobacterium fortuitum V13 isolate after 3 to 5 days by broth microdilution method; how it was run: as §1
[15] = test system: Mycobacteroides abscessus; assay: Antimicrobial activity against Mycobacterium abscessus NTU459 isolate after 3 to 5 days by broth microdilution method; how it was run: as §1
[16] = test system: Mycobacteroides abscessus; assay: Antimicrobial activity against Mycobacterium abscessus R53 isolate after 3 to 5 days by broth microdilution method; how it was run: as §1
[17] = test system: Mycobacteroides abscessus; assay: Antimicrobial activity against Mycobacterium abscessus R49 isolate after 3 to 5 days by broth microdilution method; how it was run: as §1
Mycobacteroides chelonae = assay: Antimicrobial activity against Mycobacterium chelonae after 3 to 5 days by broth microdilution method; how it was run: as §1
[18] = test system: Mycobacteroides abscessus; assay: Antimicrobial activity against Mycobacterium abscessus R61 isolate after 3 to 5 days by broth microdilution method; how it was run: as §1
[19] = test system: Mycobacteroides abscessus; assay: Antimicrobial activity against Mycobacterium abscessus R47 isolate after 3 to 5 days by broth microdilution method; how it was run: as §1
[20] = test system: Mycolicibacterium fortuitum; assay: Antimicrobial activity against Mycobacterium fortuitum V61 isolate after 3 to 5 days by broth microdilution method; how it was run: as §1

Row | SMILES | MIC [1] | MIC [2] | MIC [3] | MIC [4] | MIC [5] | MIC [6] | MIC [7] | MIC50 [8] | MIC90 [8] | MIC50 [9] | MIC90 [9] | MIC [10] | MIC [11] | MIC [12] | MIC [13] | MIC [14] | MIC [15] | MIC [16] | MIC [17] | MIC50 (Mycobacteroides chelonae) | further results
1 | NC[C@H]1O[C@H](O[C@H]2C(O)[C@@H](O[C@H]3O[C@H](CO)[C@@H](O)[C@H](N)[C@H]3O)[C@H](N)C[C@@H]2N)[C@H](N)C[C@@H]1O (single isomer, unassigned) [TOBRAMYCIN] | 16 µg/mL (≈ 34.2 µM) | 64 µg/mL (≈ 137 µM) | 32 µg/mL (≈ 68.4 µM) | 16 µg/mL (≈ 34.2 µM) | > 128 µg/mL | 16 µg/mL (≈ 34.2 µM) | 32 µg/mL (≈ 68.4 µM) | 16 µg/mL (≈ 34.2 µM) | 64 µg/mL (≈ 137 µM) | 8 µg/mL (≈ 17.1 µM) | 16 µg/mL (≈ 34.2 µM) | 16 µg/mL (≈ 34.2 µM) | 4 µg/mL (≈ 8.56 µM) | > 128 µg/mL | 32 µg/mL (≈ 68.4 µM) | 128 µg/mL (≈ 274 µM) | 8 µg/mL (≈ 17.1 µM) | 8 µg/mL (≈ 17.1 µM) | 16 µg/mL (≈ 34.2 µM) | 16 µg/mL (≈ 34.2 µM) | MIC90 (Mycobacteroides chelonae): 32 µg/mL (≈ 68.4 µM); MIC [18]: 16 µg/mL (≈ 34.2 µM); MIC [19]: 16 µg/mL (≈ 34.2 µM); MIC [20]: 64 µg/mL (≈ 137 µM)
2 | CN[C@@H]1[C@H](O[C@H]2[C@H](O[C@H]3[C@H](O)[C@@H](O)[C@H](N=C(N)N)[C@@H](O)[C@@H]3N=C(N)N)O[C@@H](C)[C@]2(O)C=O)O[C@@H](CO)[C@H](O)[C@H]1O (stereo in doubt) [STREPTOMYCIN] | > 128 µg/mL | > 128 µg/mL | > 128 µg/mL | > 128 µg/mL | > 128 µg/mL | > 128 µg/mL | > 128 µg/mL | 64 µg/mL (≈ 110 µM) | 128 µg/mL (≈ 220 µM) | 128 µg/mL (≈ 220 µM) | > 128 µg/mL | 128 µg/mL (≈ 220 µM) | > 128 µg/mL | > 128 µg/mL | > 128 µg/mL | 128 µg/mL (≈ 220 µM) | > 128 µg/mL | 128 µg/mL (≈ 220 µM) | 128 µg/mL (≈ 220 µM) | 64 µg/mL (≈ 110 µM) | MIC90 (Mycobacteroides chelonae): 128 µg/mL (≈ 220 µM); MIC [18]: > 128 µg/mL; MIC [19]: > 128 µg/mL; MIC [20]: > 128 µg/mL
3 | CN[C@@H]1[C@@H](O)[C@@H](O[C@@H]2[C@@H](O)[C@H](O[C@H]3O[C@H](CN)[C@@H](O)[C@H](O)[C@H]3O)[C@@H](N)C[C@H]2NC(=O)[C@@H](O)CN)OC[C@]1(C)O [ISEPAMICIN] | 32 µg/mL (≈ 56.2 µM) | 32 µg/mL (≈ 56.2 µM) | 16 µg/mL (≈ 28.1 µM) | 16 µg/mL (≈ 28.1 µM) | > 128 µg/mL | 16 µg/mL (≈ 28.1 µM) | 32 µg/mL (≈ 56.2 µM) | 8 µg/mL (≈ 14 µM) | 16 µg/mL (≈ 28.1 µM) | 8 µg/mL (≈ 14 µM) | 16 µg/mL (≈ 28.1 µM) | 8 µg/mL (≈ 14 µM) | 16 µg/mL (≈ 28.1 µM) | > 128 µg/mL | 16 µg/mL (≈ 28.1 µM) | 64 µg/mL (≈ 112 µM) | 32 µg/mL (≈ 56.2 µM) | 16 µg/mL (≈ 28.1 µM) | 8 µg/mL (≈ 14 µM) | 4 µg/mL (≈ 7.02 µM) | MIC90 (Mycobacteroides chelonae): 8 µg/mL (≈ 14 µM); MIC [18]: 16 µg/mL (≈ 28.1 µM); MIC [19]: 16 µg/mL (≈ 28.1 µM); MIC [20]: 32 µg/mL (≈ 56.2 µM)

Further lines, with some results ahead:

Row | MIC [1] | MIC [2] | MIC [3] | MIC [4] | MIC [5] | MIC [6] | MIC [7] | MIC50 [8] | MIC90 [8] | MIC50 [9] | MIC90 [9] | MIC [10] | MIC [11] | MIC [12] | MIC [13] | MIC [14] | MIC [15] | MIC [16] | MIC [17] | MIC50 (Mycobacteroides chelonae) | SMILES | further results
4 | 32 µg/mL (≈ 54.6 µM) | 4 µg/mL (≈ 6.83 µM) | 32 µg/mL (≈ 54.6 µM) | 32 µg/mL (≈ 54.6 µM) | > 128 µg/mL | 32 µg/mL (≈ 54.6 µM) | 64 µg/mL (≈ 109 µM) | 1 µg/mL (≈ 1.71 µM) | 4 µg/mL (≈ 6.83 µM) | 16 µg/mL (≈ 27.3 µM) | 32 µg/mL (≈ 54.6 µM) | 32 µg/mL (≈ 54.6 µM) | 32 µg/mL (≈ 54.6 µM) | > 128 µg/mL | 32 µg/mL (≈ 54.6 µM) | 4 µg/mL (≈ 6.83 µM) | 32 µg/mL (≈ 54.6 µM) | 32 µg/mL (≈ 54.6 µM) | 32 µg/mL (≈ 54.6 µM) | 8 µg/mL (≈ 13.7 µM) | NCC[C@H](O)C(=O)N[C@@H]1C[C@H](N)[C@@H](O[C@H]2O[C@H](CN)[C@@H](O)[C@H](O)[C@H]2O)[C@H](O)[C@H]1O[C@H]1O[C@H](CO)[C@@H](O)[C@H](N)[C@H]1O [AMIKACIN] | MIC90 (Mycobacteroides chelonae): 8 µg/mL (≈ 13.7 µM); MIC [18]: 32 µg/mL (≈ 54.6 µM); MIC [19]: 32 µg/mL (≈ 54.6 µM); MIC [20]: 4 µg/mL (≈ 6.83 µM)
5 | 16 µg/mL (≈ 33 µM) | 32 µg/mL (≈ 66 µM) | 8 µg/mL (≈ 16.5 µM) | 8 µg/mL (≈ 16.5 µM) | > 128 µg/mL | 8 µg/mL (≈ 16.5 µM) | 16 µg/mL (≈ 33 µM) | 8 µg/mL (≈ 16.5 µM) | 32 µg/mL (≈ 66 µM) | 8 µg/mL (≈ 16.5 µM) | 8 µg/mL (≈ 16.5 µM) | 8 µg/mL (≈ 16.5 µM) | 8 µg/mL (≈ 16.5 µM) | > 128 µg/mL | 16 µg/mL (≈ 33 µM) | > 128 µg/mL | 16 µg/mL (≈ 33 µM) | 4 µg/mL (≈ 8.26 µM) | 4 µg/mL (≈ 8.26 µM) | 4 µg/mL (≈ 8.26 µM) | NC[C@H]1O[C@H](O[C@H]2[C@H](O)[C@@H](O[C@H]3O[C@H](CO)[C@@H](O)[C@H](N)[C@H]3O)[C@H](N)C[C@@H]2N)[C@H](O)[C@@H](O)[C@@H]1O [KANAMYCIN] | MIC90 (Mycobacteroides chelonae): 8 µg/mL (≈ 16.5 µM); MIC [18]: 8 µg/mL (≈ 16.5 µM); MIC [19]: 8 µg/mL (≈ 16.5 µM); MIC [20]: 32 µg/mL (≈ 66 µM)

From ChEMBL document CHEMBL1145515, “In Vitro activities of isepamicin, other aminoglycosides, and capreomycin against clinical isolates of rapidly growing mycobacteria in Taiwan” (2007)
